Experimental data from different studies.
Protocols differ between the studies behind these lines.
Cell line: A549
Observed: cell growth or viability

| SMILES | technique | concentration | time | quantity | value |
| --- | --- | --- | --- | --- | --- |
| O=C1OC2(c3ccc(O)cc3Oc3cc(O)ccc32)c2ccccc21 | CCK-8 |  | 48 h | CC50 | > 200 µM |
| C=C(C)C(CC=C(C)C)Cc1c(O)cc(OC)c2c1O[C@H](c1ccc(O)cc1O)CC2=O (single isomer, unassigned; (-)) | MTT |  |  | IC50 | 50.5 µM |
| CCCCCCCCCCCCCCCC(=O)O | MTS |  | 24 h | IC50 | 145 µM |
| O=C1OC2(c3cc(I)c(O)c(I)c3Oc3c2cc(I)c(O)c3I)c2c(Cl)c(Cl)c(Cl)c(Cl)c21 | CCK-8 |  | 48 h | CC50 | > 200 µM |
| COc1cc2oc(-c3ccc(O)cc3O)c(CC=C(C)C)c(=O)c2c(O)c1/C=C/C(C)C | crystal violet |  | 72 h | CC50 | 38 µM |
| CC(=O)O[C@H]1C(=O)[C@@]2(C)[C@H]([C@H](OC(=O)c3ccccc3)[C@]3(O)C[C@H](OC(=O)[C@H](O)[C@@H](NC(=O)c4ccccc4)c4ccccc4)C(C)=C1C3(C)C)[C@]1(OC(C)=O)CO[C@@H]1C[C@@H]2O | MTT |  | 48 h | IC50 | 0.45 µM |
| O=C1OC2(c3ccccc31)c1ccc(O)c(Cl)c1Oc1c2ccc(O)c1Cl | CCK-8 |  | 48 h | CC50 | > 200 µM |
| CCOC(=O)C1CCN(C(=O)c2ccc(N(CC)Cc3cnc4nc(N)nc(N)c4n3)cc2)CC1 | ATP luminescence |  |  | GI50 | 4.38 µM |
| COc1cccc2c1C(=O)c1c(O)c3c(c(O)c1C2=O)C[C@@](O)(C(=O)CO)C[C@@H]3O[C@H]1C[C@H](N)[C@H](O)[C@H](C)O1 | MTT |  | 48 h | IC50 | 1.4 µM |
| CCN(Cc1cnc2nc(N)nc(N)c2n1)c1ccc(C(=O)c2ccccc2)cc1 | ATP luminescence |  |  | GI50 | 0.23 µM |
| C=C(C)[C@H](CC=C(C)C)Cc1c(O)cc(OC)c(C(=O)/C=C/c2ccc(O)cc2O)c1O | MTT |  |  | IC50 | 57.1 µM |
| O=C1OC2(c3cc(Cl)c(O)cc3Oc3cc(O)c(Cl)cc32)c2ccccc21 | CCK-8 |  | 48 h | CC50 | > 200 µM |
| O=C(O)CCCCC#CCCCC1CCCCC1 | MTS |  | 24 h | IC50 | 40 µM |
| CN(Cc1cnc2nc(N)nc(N)c2n1)c1ccc(C(=O)N2CCCCC2)cc1 | ATP luminescence |  |  | GI50 | 34.9 µM |
| CC(C)=CCc1c(O)c(CC=C(C)C)c2occ(-c3ccc(O)cc3)c(=O)c2c1O | MTT | 100 µg/mL |  | viability | 121% |
